Screens deposited in PubChem BioAssay by several laboratories.
Compounds with a hit are over-represented: about 2.2% of the library has one in this group of screens.
HCT116 PTEN-null – PTEN-deleted cell growth suppression; HCT116 PTEN-null viability, CellTiter-Glo, 60 h; active compounds read low; viability, % at 10 µM; 140,000 compounds, 1.2% hits;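 active means viability at or below a set limit, 4 SD under the median of all tested compounds, cut at about 3.7% in these data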;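 further: PTEN knockout HCT116 line with beta catenin targeted HCT116 as companion control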
HCT116 bCat-KO – beta-catenin-lacking colon tumor cell growth suppression; HCT116 beta-catenin knockout viability, CellTiter-Glo, 60 h; active compounds read low; 140,000 compounds, 1.5% hits; viability, % at 10 µM; AID 818;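 active means viability at or under a set limit, the compound median less 4 SD, cut at about 6% in these data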
sdo1 growth – sdo1-depleted yeast growth rescue | z-score at 10 µM | 140,000 compounds, 0.21% hits | S. cerevisiae sdo1-depleted JHY4D growth rescue, OD600 30 h; active compounds read high; pdr5 snq2 efflux-pump mutant strain;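 active means z-score above 3 at both the 24 hr and the 30 hr optical density reads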
Autophagy mod – alters autophagy in cells; MEF GFP-LC3 puncta imaging; test concentration mostly 10 µM; calls only at 10 µM (by protocol); 190,000 compounds, 0.98% hits; AID 463193;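 active means percentage of spot-positive cells more than 3 SD above its plate mean, without a fluorescence outlier flag or 80% toxicity; inconclusive means no clear call, values can overlap the other calls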
Dynein transport – dynein cargo transport inhibition | z-score, hits read low | AID 1381 | 3617.4 mouse cells, GR-EGFP nuclear translocation imaging; test concentration mostly 20 µM; stimulated with dexamethasone, 1 µM; active compounds read low | 220,000 compounds, 0.47% hits;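 active means plate z-score of nuclear minus cytoplasmic receptor signal below a set negative limit, without overly bright fluorescence or cell loss, cut at about -3.5 in these data, passing the limit was not always enough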;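 further: z-score of nuclear minus cytoplasmic ring GR-EGFP intensity difference per well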
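Buffer or medium: tet-free, stripped-serum medium; reagent: dexamethasone at 1.0 µM final, 30 min; incubation: 48 h induction, 1 h compound, 30 min dex at 37 °C; measured by: formaldehyde fixation, Hoechst nuclear stain, 10x automated fluorescence imaging; read-out: nuclear-to-cytoplasmic GR-EGFP distribution per well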
Dynein confirm – dynein cargo transport inhibition, confirmation. shares compounds with Dynein transport. 3617.4 GR-EGFP nuclear translocation imaging, dexamethasone-induced. calls only at 20 µM. 1,000 compounds, 69% hits. AID 463116;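 active means inhibition of receptor movement into the nucleus at or above a set limit in both runs, with normal cell brightness and cell count; inconclusive means limit reached in only one run, brightness and count normal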;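 further: dexamethasone at 1 µM final in well for 30 min; nuclear minus cytoplasmic GR-EGFP mean intensity difference in channel 2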
Each line names hits and unclear results; the compound was inactive in the other large screens (follow-up assays come after a bar, where shown).

Cc1ccc(-c2nc(CS(=O)CC(=O)N3CCC4(CC3)OCCO4)c(C)o2)cc1 (stereo not drawn)	none
O=C1NC(=O)N(c2ccccc2)C(=O)/C1=C/C=C/c1ccco1	none (no result: HCT116 PTEN-null, HCT116 bCat-KO, sdo1 growth, Autophagy mod)
O=C(Cn1nc(-c2ccccc2)ccc1=O)N1CCC2(CC1)OCCO2	none (no result: HCT116 PTEN-null, HCT116 bCat-KO, sdo1 growth)
C/C(=C\c1ccc(N(C)C)cc1)[N+](=O)[O-]	HCT116 PTEN-null 2.1, Dynein transport -4.52 | Dynein confirm active
N#CC(C#N)=Cc1ccc(C=C(C#N)C#N)cc1	Dynein transport -4.3 (no result: HCT116 PTEN-null, HCT116 bCat-KO, sdo1 growth, Autophagy mod) | Dynein confirm inconclusive
CN(C)c1ccc(/C=C/C=C2/C(=O)NC(=O)N(c3ccccc3)C2=O)cc1	none (no result: HCT116 PTEN-null, HCT116 bCat-KO, sdo1 growth)
C=CCN1C(=O)NC(=O)/C(=C/C=C/c2ccccc2)C1=O	Dynein transport -4.88 (no result: HCT116 PTEN-null, HCT116 bCat-KO, sdo1 growth) | Dynein confirm active
Cc1cccc(N2C(=O)NC(=O)/C(=C\C=C\c3ccco3)C2=O)c1	Dynein transport -4.96 (no result: HCT116 PTEN-null, HCT116 bCat-KO, sdo1 growth, Autophagy mod) | Dynein confirm active
Cc1c(C=C2C(=O)NC(=O)NC2=O)c(=O)n(-c2ccccc2)n1C	none (no result: HCT116 PTEN-null, HCT116 bCat-KO, sdo1 growth)
CC1CCN(C(=O)CCl)CC1	none
CN1C(=O)/C(=C/C=C/c2ccco2)C(=O)NC1=S	none (no result: HCT116 PTEN-null, HCT116 bCat-KO, sdo1 growth, Autophagy mod)
Cc1ccc(N2C(=O)NC(=O)/C(=C\C=C\c3ccco3)C2=O)cc1	Dynein transport -5.06 (no result: HCT116 PTEN-null, HCT116 bCat-KO, sdo1 growth, Autophagy mod) | Dynein confirm active
CCCCn1c(=O)c(C(=O)Nc2nnc(C(C)C)s2)c(O)c2ccccc21	none (no result: HCT116 PTEN-null, HCT116 bCat-KO, sdo1 growth)
Cc1nn(Cc2ccccc2)c(C)c1C=C1C(=O)NC(=S)NC1=O	Dynein transport -4.68 | Dynein confirm inactive
CCCCn1c(O)c(/C=N/NC(=O)c2ccncc2)c(=O)[nH]c1=S	none (no result: HCT116 PTEN-null, HCT116 bCat-KO, sdo1 growth, Autophagy mod)
O=C(/C=C/c1c[nH]c2ccccc12)c1c(O)n(CCc2ccccc2)c(=O)[nH]c1=O	none (no result: HCT116 PTEN-null, HCT116 bCat-KO, sdo1 growth, Autophagy mod)
O=C1NC(=O)N(CCc2ccc(F)cc2)C(=O)/C1=C\C=C\c1ccccc1	Dynein transport -4.08 (no result: HCT116 PTEN-null, HCT116 bCat-KO, sdo1 growth) | Dynein confirm active
